According to ChEMBL document CHEMBL1158053, “Polyoxygenated sterols from the Formosan soft coral Sinularia gibberosa” (J Nat Prod, 2006):
In brackets after ≈: the same amount, converted by molar mass. Activity calls are given as the source filed them. No cut-off for these calls is given here.

Columns and labels:
RAW264.7 [1] = assay: Antiinflammatory activity against LPS-stimulated mouse RAW264.7 cells assessed as inhibition of iNOS expression at 10 uM after 16 hrs by immunoblot analysis relative to control; type: functional
How it was run: (§1)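 RAW 264.7 murine macrophages (ATCC TIB-71) grown in DMEM with 10% heat-inactivated FBS, 37 °C, 5% CO2. Cells activated with E. coli LPS (0.01 µg/mL) for 16 h with or without compound. Lysates were loaded at equal protein and analysed by SDS-PAGE and Western blot. Antibodies were anti-iNOS and anti-COX-2 (1:1000, 180 min), with β-actin reprobe as loading control. ECL detection. Intensity expressed relative to LPS-only group (100%); mean ± SD, n = 3.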

MDA-MB-231 = assay: Cytotoxicity against human MDA-MB-231 cells by MTT assay; type: functional, cell-based
How it was run: (§2)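 ATCC-sourced tumour lines (HepG2, MCF7, MDA-MB-231, A-549) were tested with the MTT colorimetric method.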

A549 = assay: Cytotoxicity against human A549 cells by MTT assay; type: functional, cell-based; how it was run: as §2
RAW264.7 [2] = assay: Cytotoxicity against mouse RAW264.7 cells assessed as cell survival at 10 uM by trypan blue staining; type: cell-based; details: raw264.7, 10 µM
How it was run: (§3)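 RAW 264.7 macrophages (DMEM, 10% heat-inactivated FBS, 37 °C, 5% CO2) were exposed to compound at 10 or 100 µM alongside the LPS-activation protocol. Viability was scored by trypan blue staining.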

[3] = Cytotoxicity against human Hep G2 cells by MTT assay; type: functional, cell-based; details: HepG2; how it was run: as §2
MCF7 = assay: Cytotoxicity against human MCF7 cells by MTT assay; type: functional, cell-based; how it was run: as §2
RAW264.7 [4] = assay: Antiinflammatory activity against LPS-stimulated mouse RAW264.7 cells assessed as inhibition of COX2 expression at 10 uM after 16 hrs by immunoblot analysis relative to control; type: functional; how it was run: as §1
RAW264.7 [5] = assay: Cytotoxicity against mouse RAW264.7 cells assessed as decrease in beta-actin at 100 uM by trypan blue staining; type: cell-based; details: raw264.7, 100 µM
RAW264.7 [6] = assay: Cytotoxicity against mouse RAW264.7 cells assessed as cell loss at 100 uM by trypan blue staining; type: cell-based; details: raw264.7, 100 µM; how it was run: as §3

C=C(/C=C/[C@@H](C)[C@H]1CC[C@H]2[C@@H]3CC(=O)[C@]4(O)C[C@@H](O)C[C@H](O)[C@]4(C)[C@H]3CC[C@]12C)C(C)C [GIBBEROKETOSTEROL B]
Activity (RAW264.7 [1]): inactive | IC50 (MDA-MB-231): > 30 µg/mL | IC50 (A549): > 30 µg/mL | Activity (RAW264.7 [2]): Non-toxic | IC50 [3]: > 30 µg/mL | IC50 (MCF7): > 30 µg/mL | Activity (RAW264.7 [4]): inactive

C=C(/C=C/[C@@H](C)[C@H]1CC[C@H]2[C@@H]3CC(=O)[C@H]4C[C@@H](O)C[C@H](O)[C@]4(C)[C@H]3CC[C@]12C)C(C)C [GIBBEROKETOSTEROL C]
IC50 (MDA-MB-231): > 30 µg/mL | IC50 (A549): > 30 µg/mL | IC50 [3]: > 30 µg/mL | IC50 (MCF7): > 30 µg/mL

C=C(CC[C@@H](C)[C@H]1CC[C@H]2[C@@H]3CC(=O)[C@]4(O)C[C@@H](O)C[C@H](O)[C@]4(C)[C@H]3CC[C@]12C)C(C)C [GIBBEROKETOSTEROL]
Activity (RAW264.7 [1]): 44.5% | IC50 (MDA-MB-231): 14.4 µg/mL (≈ 32.2 µM) | IC50 (A549): 14.5 µg/mL (≈ 32.5 µM) | Activity (RAW264.7 [2]): Non-toxic | Activity (RAW264.7 [5]): Active | IC50 [3]: 13 µg/mL (≈ 29.1 µM) | Activity (RAW264.7 [6]): 38.4% | IC50 (MCF7): 14.1 µg/mL (≈ 31.6 µM) | Activity (RAW264.7 [4]): 68.3%

C=C(CC[C@@H](C)[C@H]1CC[C@H]2[C@@H]3C[C@@H]4O[C@@]45C[C@@H](O)C[C@H](O)[C@]5(C)[C@H]3CC[C@]12C)C(C)C [GIBBEROEPOXYSTEROL]
IC50 (MDA-MB-231): 15.9 µg/mL (≈ 36.9 µM) | IC50 (A549): 15.5 µg/mL (≈ 36 µM)
